In the EternaBench riboswitch data:

Test system: MS2 coat protein
Assay: apparent Kd, MS2 coat protein; higher = weaker binding; RNA-MaP array; FMN 200 µM where present
Method in brief: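 The titrant was SNAP-549-labelled MS2 coat protein, run from 0.7 or 1.5 nM in doubling steps to 3 µM. It was applied to designs transcribed by stalled E. coli RNA polymerase on Illumina sequencing-chip clusters, without ligand first and then with constant ligand, in 100 mM Tris-HCl pH 7.5, 80 mM KCl, 4 mM MgCl2, BSA, DTT, yeast tRNA and Tween-20. The apparent Kd is the median of filtered per-cluster binding-curve fits, with green signal normalised to red-channel RNA signal and control-cluster median Fmax.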

[1] = designed as: ON switch for flavin mononucleotide, no ligand
[2] = ligand present: flavin mononucleotide, designed as: ON switch for flavin mononucleotide
[3] = designed as: OFF switch for flavin mononucleotide, no ligand
[4] = ligand present: flavin mononucleotide, designed as: OFF switch for flavin mononucleotide

Sequence	apparent Kd [1] [nM]	apparent Kd [2] [nM]	apparent Kd [3] [nM]	apparent Kd [4] [nM]
AGAUAACACCAGAAGGACAUGAGGAUCACCCAUGUAGGAUAUGGGCAUCACUCGAGAAAGAUACGACCAAAGGGACACGCGGUC	124	9.97		
AAUUAUAUACAGAAGGAGUUAUAUUGAGUAUUACUAGGAUAUGUUCACAUGAGGAUCACCCAUGUCAUAUUGGGAUUUAUUAUA			21.6	27.9
UGCUACGUUUCGUAGCAGCUAGGUGAGGAUAUUCAAUUUUUCACAUGAGGAUCACCCAUGUAUGUGAAGAAGGCGCCUAGAAAG	12.3	5.26		
AGUGUAUCCCUAGGAUAUGCACAUGAGGAUCACCCAUGUAAACCCGCGCAGGCUCUUCUCAUGUCGCAGAAGGAGGGACCCGGA			311	39.6
ACAUGAGGAUCACCCAUGUUACGAACAUGAGGAUCACCCAUGUAGGAUAUGCUACUCAAAGAGUAGCAGAAGGACAUGUGCCUU			1090	559
GAUCACUCUGUGAGGAUAUGAGGGCUCUUAGAGUAUCAGAAGGCACAUGAGGAUCACCCAUGUAUUCCGUUCUA			42.5	259
UUUACAUUACGAGGAUAUCAUUUAUUUCAUGUUUGAGAAGGCGUUUUUUUUAUUACCUUACAUGAGGAUCACCCAUGUUUCUUU	35.8	21.8		
UAGGACUACGUAGGAUAUGUAGGAUAUUCCUACAUGAGGAUCACCCAUGUUAGCAUGUAAGUAGGACAGAAGGACGUGGUAAAU	695	79.9		
AAUCGAUCAACAGGAUAUGCGCAAUGAUCUGAACAUGAGGAUCACCCAUGUGCAGAAGGGUUGGUCAUCUUUUGGGACGAGACA			101	311
GGAUAGUGUCGUUAUCCGUAGCGAACAUGAGGAUCACCCAUGUAGGAUAUGUUAUUAAACUAAUAACAGAAGGACGUUGGUCUC			66.2	434
GGAGCAUAUCAAUACAUGAGGAUCACCCAUGUCGAAUGAUAUGAGGAUAUGCAUCGGAAAACGAUGUAGAAGGCAUAGUGCUCC	9.14	5.58		
GCGGCUAGUGCAGGAUAUCGGCGCGUGUAGCGCCGAGAAGGGCACAUGAGGAUCACCCAUGUGAUCAAUCAAUGCUAAUGCCGC			7.38	25.4
ACAAGAUCAGGAUAUACAUGAGGAUCACCCAUGUAUUUCAAAAAGGGACUUUCUUUAUGUAGAAGGGAUCUUGU			50.8	67.2
GAGGAGUCAGGAUAUCGGGAAAGGUUGAGGAAGAGAAGAAGCGAGAAGGGACAUGAGGAUCACCCAUGUAGAAG			52.4	47
GCUAUCGAUGUAGGAUAUGCUAGAGAAACUCUGGCAGAAGGACAUGAGGAUCACCCAUGUCAAUGGAUGGAGAGAAGAGAUGGC			24.1	58
AGAAAAGCAGGAUAUAUCCGGGAUAACAUGAGGAUCACCCAUGUGACCGCUUGAUAUCCUAUAGAAGGGCUUAAGA			24.4	51.2
CGAUCGUGUAGAGGAUAUGUUAAACAUGAGGAUCACCCAUGUAAGGUAGAAAUUUUUAUAAACAUACAGAAGGCUACACGAUCG			7.32	5.15
CGCUACUACCAGAAGGACAUGAGGAUCACCCAUGUAGGAUAUGGGUUACAAGUACCAGUGUAAAGAAACUACGCUACGUAUGCG	36.6	7.84		
AGGGAGUAAGGAUAUGCUGCUCGUCACUUGCGUGAUGAGUAGCAGAAGGUACAUGAGGAUCACCCAUGUAAAGA			30	22.9
AGUGACUACGUAGGAUAUUAAUUCAUGGACUACAUGAGGAUCACCCAUGUUUAUUUAACAUCAGCUAAGAAGGACGUGGUCACA	16.6	8.5		
GUAGCAUACCGAGGAUAUUCAACGACAAAGUCGACAUGAGGAUCACCCAUGUGGCGAAAGCCUUGGGAGAAGGCGGAAUGCUAC	16.5	11.1		
GGUGGACAUGAGGAUCACCCAUGUGAGGAUAUCGGCUGGUGCGUGGUGGCUGGCAUCUCGAGAAGGCACAUAGU			94.4	171
GACAGUGCAAUAAUAAUAAGAUCUACAUGAGGAUCACCCAUGUAGGAUAUCGUCAGGAAUACUGACGAGAAGGACAUAGCACUG			13.1	15
AGUAGAUCAGGAUAUACGUAAAUGGUAAUUAUGUAACUUCAACAUGAGGAUCACCCAUGUAGAAGGGAUCUACA			14.6	15.1
UGGUACAUCGGAGGAUAUCAUGUAAAUACAUGAGGAUCACCCAUGUCGAUGGAGACAUCGGAGAUUGAGAAGGCCGAUGUACCU	480	23.4		
UGAGCCUCGUGAGGAUAUACAUGAGGAUCACCCAUGUAAUAAAGUGAACGGAGGUAACUCCGAAUGUAGAAGGCACGAGGCUCA			38	306
AGAUACUACGAGAAGGACAUGAGGAUCACCCAUGUAACCAGUAUCUGGAAUGUAGGAUAUCGUAGUAUCAGGAUCGUGAGAUCA			9.91	32.9
UAUGACAUGAGGAUCACCCAUGUCAGCGAGAAAUGAGAGUCACAGGAUAUGUUUUCGGCCGGCAGACAGAAGGGUGACCCUCAG	7.21	6.89		

Sequence	apparent Kd [1] [nM]	apparent Kd [2] [nM]	apparent Kd [3] [nM]	apparent Kd [4] [nM]
UCCUUGUCCUGAGGAUAUCCGUGGUUACCGAAAGGAGAAGGCAGGACAUGAGGAUCACCCAUGUACCCAGAAAACGUGCAGAGU			125	381
ACGACGAAAGUCGAACGAUGAUCGAGAAGGACAUGAGGAUCACCCAUGUCUGCUGUAACAGCCAUGUAGGAUAUCGAUCAUCGA			3.62	4.13
CCGGAACAUGAGGAUCACCCAUGUGAGGAUAUCGUACGUUCGUCGAUAGACGAUCGUACGAGAAGGCACGCCGG			18.2	17.3
UAUAUUAUUAUAGGAUAUGGAUACGAUGCGUAUCCAGAAGGGUGAUUAUAAUAUAAUCUAUACAUGAGGAUCACCCAUGUUUAU	303	73.9		
UUAUGAGAGCAGGAUAUCUUAUAUUUGUAUUAAAGAGAAGGGCUCACAUGAGGAUCACCCAUGUGGUCCUAGAU			51.6	431
UAUAUAUAGUAAGGAUAUGUAAUCAUUUUAUAAACAGAAGGUACUGACAUGAGGAUCACCCAUGUUUUAGUGUGGGCAUGUAGA			86.4	141
GUGAAGGUAGGAUAUACGAUAAUAUAGGGUAGAUAUAUAACACAUGAGGAUCACCCAUGUAGAAGGACCAAUUG			34.2	122
UUCAGCUCGUGAGGAUAUACAUGUGCUGGAAACAGCACUAUUAAGUUCACAUGAGGAUCACCCAUGUAGAAGGCACGAGCUGAG			14.9	19.3
GAUUCACAUGAGGAUCACCCAUGUGAGGAUAUAGUGCAGGAGGUGGAUGCCCGCCUCUCUAGAAGGCACACGGG			21.9	24.5
CCGAAACCUCAGAAGGACCACAUGAGGAUCACCCAUGUCAAGCAAAACGGUAGGAUAUGAGGGAAAAGUCGAUAUACCCGACAG	7.84	3.93		
AAUAUAGAGCUGGAAUAAAACCUCACAUGAGGAUCACCCAUGUAGGAUAUCAGCACGAUAAGUGCUGAGAAGGACAUCCAGCUC			15.6	17.9
UCGACCCUAGGAUAUACAUGAGGAUCACCCAUGUUUGUCGAAGAACGAACAGUCCUCAGUAGAAGGAGGACGAA			22.3	23.8
CGUUCAGCGAACGAUACGAAUGGACAUGAGGAUCACCCAUGUAGAAGGACAGGAGAAUAACGACUGUAGGAUAUACAUUUAGUG			41.1	84.8
UGGUACUAGGGAGGAUAUGGGAAGACACAUGAGGAUCACCCAUGUUUAAGAAUGCCGAGAGGCAACUAGAAGGCCCUAGUACCU	71.9	7.95		
GUAGCAUACCGAGGAUAUUCAUAGCGGAAACGCACAUGAGGAUCACCCAUGUGGCGAAAGCCUUGGGAGAAGGCGGAAUGCUAC	118	18.1		
GGGUACAUCGGAGGAUAUCAUGUAAAUACAUGAGGAUCACCCAUGUCGAUGGAGACAUCGGAGAUUGAGAAGGCCGAUCUACCG	213	9.94		
CCGCAAAAGCAGGAUAUCGUAUCGGAUACGAUACGAGAAGGGCUAACAUGAGGAUCACCCAUGUGUCCUAGCGG			16.9	25.6
AAAUUAAGAAGAGGAUAUUGACAUGAGGAUCACCCAUGUAUUUGGGAGUGUUUACUGAAUUCUUACGAGAAGGUUUACGAACUU			278	211
GGGUUGUGAGGAUAUUAGUUGUACGUCAAUAGACGUAUAGGUGAGAAGGCACAUGAGGAUCACCCAUGUUCCUG			23.8	56.9
UUGUUGUAUGUAGGAUAUGCAUAUUAUUAUUAUGCAGAAGGACAUGAGGAUCACCCAUGUAUGUUAUUAUUAUAUGUUAUAUAU			27.6	35.6
ACCACGUUAGCGAUAUGAUCGAGAGAUCAUGUCGCUAAUUUUAGAAGGACAUGAGGAUCACCCAUGUAGGAUAUGGGACGUGGA	14.7	7.88		
AAGGAGUGAGGAUAUACAUGAGGAUCACCCAUGUUGAUGGAAACGUCAGAGAAAGAAGGUAGAAGGCACAAGAA			56.7	58.5
AGUACUACAGGAUAUACGAGGGAGGUCCACGUGACCCUUAUACAUGAGGAUCACCCAUGUAGAAGGGUAGUACA			80.3	16.4
GACGCUAAAGGAUAUACAUGAGGAUCACCCAUGUUGAGGAAGGUUAGAUGAGGAGUAAGUAGAAGGUUAGGCGA			38	35.6
CGGCCGCUACGCCGGCUCGACGCACAGGAUAUGCUGUUACAUGAGGAUCACCCAUGUGGCCAUGAGCAGAAGGGUGAUUCGCGA	48.9	30.9		
UGCCUGAGUCGAGGAUAUUAUGGAUCCUUUAAUACAUGAGGAUCACCCAUGUAAUUAAUUAUACAUGAGAAGGCGACUCAGGCU	88.8	12.5		
CUGUACAUAGGAUAUAGUUGCUUUUACAUGAGGAUCACCCAUGUCACUCCUCUCUCUCUUCUAGAAGGAUGUUUCU			72.4	53.8
